In the library only some 3.5% were active in any assay of this set; here they are far more common.
RGS4 pot: RGS4 potentiators or activators, primary screen, cell-based, HEK293 M3R inducible RGS4, calcium flux; carbachol calcium flux Fluo4; stronger effect = lower value; B-score at 10 µM; hit rate 0.92% among 310,000; AID 463111, 2010;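 active = B-score of the integrated calcium signal more than 4 SD below the library mean, with starting fluorescence not abnormally high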;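 also: negative B-score means reduced calcium response which marks RGS4 activation or potentiation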
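Test system: HEK293 cells with stable M3R and inducible RGS4; also added: carbachol at ECmax as muscarinic agonist stimulus; schedule: dye loading 30 min 37 °C, buffer rest 30 min RT; technique: kinetic calcium fluorescence imaging with Fluo4-AM dye, 2 µM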
MrgX1 agonist: agonists of human MrgX1 receptor, primary screen, HEK293 cells, Fluo-4 calcium flux; Mas-related G-protein coupled receptor member X1 (Homo sapiens), Q96LB2; Fluo-4 calcium fluorescence, agonist mode; stronger effect = higher value; B-score at 10 µM; hit rate 0.44% among 310,000; AID 588627, 2011;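 active = calcium response B-score plate-corrected fluorescence ratio at least 3 library SD, with starting fluorescence B-score inside 5 SD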
Target sequence (Q96LB2 whole entry, looked up): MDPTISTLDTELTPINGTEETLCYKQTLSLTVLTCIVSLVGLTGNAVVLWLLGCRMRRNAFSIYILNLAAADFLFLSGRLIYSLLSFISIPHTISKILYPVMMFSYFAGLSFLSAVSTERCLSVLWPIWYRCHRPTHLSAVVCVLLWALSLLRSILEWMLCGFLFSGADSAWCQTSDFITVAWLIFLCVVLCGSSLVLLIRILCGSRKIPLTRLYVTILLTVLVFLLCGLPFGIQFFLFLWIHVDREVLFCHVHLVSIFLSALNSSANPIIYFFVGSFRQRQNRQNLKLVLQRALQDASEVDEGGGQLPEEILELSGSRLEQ
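Material – MrgX1-expressing HEK293 cells · Input – 15,000 cells seeded per well · Dosing – compound as first of three additions · Times – overnight seeding, then 1 h dark dye loading · Measured by – kinetic Fluo-4 NW fluorescence of intracellular calcium · Read-out – B-scored fluorescence response ratio · Benchmarks – positive and negative control wells on each plate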
RGS4 inh: RGS4 inhibitors, primary screen, cell-based, HEK293 M3R inducible RGS4, calcium flux | Regulator of G-protein signaling 4 (Homo sapiens), P49798 | hit rate 0.45% among 310,000 | Fluo-4 calcium flux; stronger effect = higher value; triggered by carbachol at its EC20 | AID 463165, 2010 | B-score at 10 µM;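 active = B-score, a plate-corrected calcium signal, over three deviations above library mean, with baseline fluorescence within five deviations of library mean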;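 also: RGS4 expression induced by doxycycline in cells with stable M3 receptor; B-score is computed from the integrated fluorescence ratio over baseline after carbachol; higher B-score means a larger calcium signal and so more RGS4 inhibition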
Target sequence (P49798 whole entry, looked up): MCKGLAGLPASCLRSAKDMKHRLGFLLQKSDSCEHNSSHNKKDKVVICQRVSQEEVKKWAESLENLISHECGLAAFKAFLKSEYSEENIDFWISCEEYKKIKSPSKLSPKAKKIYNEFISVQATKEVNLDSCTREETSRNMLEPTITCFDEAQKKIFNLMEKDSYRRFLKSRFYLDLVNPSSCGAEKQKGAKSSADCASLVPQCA
MrgX1 PAM: positive allosteric modulators of MrgX1, primary screen, HEK293 cells, Fluo-4 calcium flux. Mas-related G-protein coupled receptor member X1 (Homo sapiens), Q96LB2. FDSS; stronger effect = higher value. B-score at 10 µM. hit rate 0.63% among 310,000. AID 588675, 2011;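 active = plate-corrected calcium response at least 3 library SD above typical, normal starting fluorescence, not activating the receptor alone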;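 also: compound read alongside a low EC10 to EC30 dose of BAM8-22 agonist; peak minus trough fluorescence over baseline measured at the second addition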
MrgX1 antag: antagonists of human MrgX1 receptor, primary screen, HEK293 cells, Fluo-4 calcium flux; AID 588676, 2011; B-score at 10 µM; BAM8-22 antagonism; stronger effect = lower value; hit rate 1.3% among 310,000;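 active = calcium-response B-score plate-corrected more than 3 library SD below zero, starting fluorescence within 5 deviations, no agonist response on first addition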;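 also: peak minus trough fluorescence over baseline after final BAM8-22 challenge near maximal dose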
RGS4 act valid: reduced carbachol calcium response, RGS4-induced M3R cells, confirmation, RGS4 activator project, cell-based, HEK293 M3R/RGS4 inducible, calcium flux, duplicate; shares compounds with RGS4 pot; carbachol calcium flux Fluo4; inhibition, % at 10 µM; hit rate 89% among 1,100; AID 602282, 2012;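 active = inhibition above 3 SD of the buffer control wells, cut at about 41% in these data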;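 also: signal is the integrated peak-minus-minimum Fluo4 fluorescence over baseline ratio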
RGS4 act ctr: RGS4 activator counter-screen hit in non-induced cells. shares compounds with RGS4 pot. HEK293 M3R non-induced RGS4, Fluo4 calcium flux; after carbachol challenge at its EC90. inhibition, % at 10 µM. hit rate 82% among 1,100. AID 602283;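 active = inhibition exceeding 3 SD of buffer-only control wells, cut at about 26% in these data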;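 also: percent drop in integrated peak-minus-baseline over baseline Fluo4 ratio after carbachol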
* = called active by the depositor; i = inactive; x = no result shown.

SMILES | RGS4 pot | MrgX1 agonist | RGS4 inh | MrgX1 PAM | MrgX1 antag | RGS4 act valid | RGS4 act ctr
O=C1CC(c2cc([N+](=O)[O-])ccc2Cl)c2c(ccc3ccccc23)N1 (stereo unspecified) | i | i | i | i | i | x | x
CCOC(=O)C1CCN(c2ncnc3c2cnn3-c2ccc(Cl)cc2)CC1 | i | i | i | i | i | x | x
Cc1cc(C)cc(NC(=O)c2ccc(Cn3nc(C)c(Cl)c3C)o2)c1 | -12* | i | i | i | i | 70* | 64*
O=C(N/N=C/c1ccccc1Br)c1ccc(CSc2cccc3cccnc23)cc1 | i | i | i | i | i | x | x
NC(=O)CCS(=O)(=O)c1ccc(Cl)cc1 | i | i | i | i | i | x | x
NC(=O)N=Nc1c2[nH]c3ccccc3nc-2c2ccccc12 | -8.6* | i | i | i | i | 56* | 0
Cc1c(CCOC(=O)C23CC4CC(CC(C4)C2)C3)sc[n+]1Cc1ccccc1 | -12* | i | i | i | i | 92* | 61*
CC(=O)Nc1ccc(CN2CCCC(C(=O)c3ccc(C(F)(F)F)cc3)C2)cc1 (stereo unspecified) | -10* | i | i | i | i | 72* | 84*
CC1(C)CC(=O)c2c(O)cc(OCc3ccc([N+](=O)[O-])cc3)cc2O1 | i | i | i | i | i | x | x
CCCC[C@@H]1CNCCN1CCc1cc(C(F)(F)F)cc(C(F)(F)F)c1 | -7.9* | i | i | i | i | 93* | 86*
COC(=S)Nc1cccc(C(F)(F)F)c1 | i | i | i | i | i | x | x
COc1ccc(C(=O)Nc2ccccc2N2CCN(C(=O)c3ccccc3)CC2)cc1Br | -9.4* | i | i | i | i | 64* | 26*
Cc1ccc(-c2nn(-c3ccccc3)cc2/C=C2\SC(=S)N(CC(=O)O)C2=O)cc1 | i | i | i | i | i | x | x
O=C(CCc1ccccc1)NCc1ccc(F)cc1 | i | i | i | i | i | x | x
COc1ccc(S(=O)(=O)NCc2cccnc2)c2ccccc12 | i | i | i | i | i | x | x
Cc1ccc(CN2CCC(c3cc(-c4cccs4)n[nH]3)CC2)cc1 | -17* | i | i | i | i | 91* | 68*
CCN(CC)CCCOC(=O)C1(c2ccccc2)CCCC1 | -11* | i | i | i | i | 95* | 93*
CCOC(=O)C(C(C)=O)c1c(Br)c(O)c(O)c2c(C(=O)c3ccc(C)cc3)coc12 (stereo unspecified) | -9.2* | i | i | i | i | 42* | 39*
O=C(CSc1nnc(COc2ccc(Cl)cc2)o1)NC1CCCCC1 | i | i | i | i | i | x | x
c1ccc2c(c1)CCc1ccccc1C2=C1CCNCC1 | -12* | i | i | i | i | 94* | 94*
Cc1cccc(NS(=O)(=O)c2cc(C(=O)N3CCc4ccccc4C3)ccc2Cl)c1C | -8.1* | i | i | i | i | 82* | 30*
COC(=O)Cn1ncc2c3ccccc3n(Cc3ccccc3)c2c1=O | i | i | i | i | i | x | x
O=C(NCC1CCCN1S(=O)(=O)c1cccs1)C(=O)Nc1ccc(F)cc1 (stereo unspecified) | i | i | i | i | i | x | x
CC(C)(C)N(Cc1ccccc1)C(=O)c1cc2ccccc2o1 | -7.6* | i | i | i | i | 91* | 93*
CCOC(=O)c1c(C)n(-c2ccc(C)cc2)c2c(C(C(C)=O)C(=O)O)c(Br)c(O)c(O)c12 (stereo unspecified) | i | i | i | i | i | x | x
SMILES | RGS4 pot | MrgX1 agonist | RGS4 inh | MrgX1 PAM | MrgX1 antag | RGS4 act valid | RGS4 act ctr
COc1ccc2cc(C(=O)N3CCC(Cc4ccccc4)CC3)[nH]c2c1 | -7.9* | i | i | i | i | 0 | 0
Cc1ccc(Nc2nc(CSc3n[nH]c(N)n3)cs2)cc1 | i | i | i | i | i | x | x
COc1ccc(CCn2c(=N)c(S(=O)(=O)c3ccccc3)cc3c(=O)n4ccccc4nc32)cc1 | i | i | i | i | i | x | x
CCOc1ccc(C(=O)n2cc(C(=O)OC)c3ccccc32)cc1 | -8.6* | i | i | i | i | 69* | 84*
CCCNC(=O)c1ccccc1NC(=O)c1ccc2c(c1)NC(=O)C(C)S2 (stereo unspecified) | -7.8* | i | i | i | i | 72* | 29*
Cc1ccc(-c2nc(NC(=O)c3cc(C(C)(C)C)nn3C)sc2C)cc1Cl | i | i | i | i | i | x | x
CCC(C)(C)NC(=O)Cn1c(-c2ccc(C)cc2)noc1=O | i | i | i | i | i | x | x
O=C(C1=C(O)C(=O)N(CC2CCCO2)C1c1ccc(Cl)cc1Cl)c1ccco1 (stereo unspecified) | i | i | i | i | i | x | x
CC(C)c1ccc(-c2cc(C(=O)N3CCOCC3)c3cc(Br)ccc3n2)cc1 | -8.4* | i | i | i | i | 80* | 38*
Cc1ccc2cc(C(c3nnnn3CC3CCCO3)N3CCc4ccccc4C3)c(=O)[nH]c2c1 (stereo unspecified) | i | i | i | i | i | x | x
CC(CCc1ccccc1)NC(=O)CCCCCNc1nc(=S)[nH]c2ccccc12 (stereo unspecified) | i | i | i | i | i | x | x
O=C(NCC(c1cccnc1)N1CCN(c2ccc(F)cc2)CC1)c1ccccc1 (stereo unspecified) | i | i | i | i | i | x | x
CCN1CCN(C(=O)c2ccc3nc(-c4ccccc4)c(-c4ccccc4)nc3c2)CC1 | -9.4* | i | i | i | i | 73* | 84*
CSc1nnc(-c2cc(Br)ccc2N=Cc2c(C)[nH]n(-c3ccccc3)c2=O)c(=O)[nH]1 | i | i | i | i | i | x | x
c1ccc(Oc2cccc(OCCCCN3CCCC3)c2)cc1 | -11* | i | i | i | i | 94* | 88*
N#CCc1nc2ccccc2c(=O)[nH]1 | i | i | i | i | i | x | x
Cc1ccc(S(=O)(=O)N2CCN(C(=O)c3cc4c(C)nn(-c5ccccc5C)c4s3)CC2)cc1 | -8.5* | i | i | i | i | 83* | 34*
CCC(c1nnc(SCC(=O)Nc2c(F)cccc2F)n1Cc1ccccc1)N(C)C (stereo unspecified) | i | i | i | i | i | x | x

Source: PubChem BioAssay (Johns Hopkins Ion Channel Center)
